Test results reported in article PMC7051832 (ACS chemical biology, 2019).

Experiments:
[1] = target: E. coli dihydrofolate reductase (ecDHFR) (Escherichia coli, UniProt P0ABQ4); assay: NMR 15N-HSQC titration of model fragments binding to ecDHFR
Outline: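 15N-ecDHFR at 100 μM, in bulk buffer (20 mM Tris pH 8.5, 100 mM NaCl, 10 mM DTT, 0.02% azide) or in reverse micelles (52.5 mM 10MAG, 18 mM LDAO, 4.5 mM DTAB, hexanol, pentane; W0 15; 5 mM in water core). Titrated with fragment. 15N-HSQC at 25 °C, 1024 × 64 complex points, 32 scans. Chemical shift perturbations fitted for Kd; error from fitting.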

[2] = target: interleukin-1β (IL-1β) (Homo sapiens, UniProt P01584); assay: Reverse micelle; type: binding; settings: RM encapsulated IL-1β
Chain of interleukin-1β (IL-1β) (P01584 117-269): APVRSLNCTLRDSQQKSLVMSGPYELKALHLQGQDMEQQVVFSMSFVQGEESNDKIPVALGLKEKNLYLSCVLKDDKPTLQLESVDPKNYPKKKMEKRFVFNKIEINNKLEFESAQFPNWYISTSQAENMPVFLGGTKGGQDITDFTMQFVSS

Chain of E. coli dihydrofolate reductase (ecDHFR) (P0ABQ4 whole entry, the tested form may be a part): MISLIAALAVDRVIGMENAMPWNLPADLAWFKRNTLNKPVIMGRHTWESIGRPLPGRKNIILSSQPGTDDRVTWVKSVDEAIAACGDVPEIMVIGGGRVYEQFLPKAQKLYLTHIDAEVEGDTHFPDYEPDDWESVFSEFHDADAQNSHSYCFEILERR

SMILES	Kd ([1]; binding to ecDHFR, natural cofactor, NMR titration) [µM]	degree of saturation of the protein ([1]; same absolute amounts of protein and ligand, both bulk and RM samples)	binding sites on the protein surface [2]
NC(=O)c1ccc[n+]([C@@H]2O[C@H](COP(=O)([O-])OP(=O)(O)OC[C@H]3O[C@@H](n4cnc5c(N)ncnc54)[C@H](OP(=O)(O)O)[C@@H]3O)[C@@H](O)[C@H]2O)c1 [NADP^+]	9 ± 2	saturated the enzyme in both bulk and RM samples	–
OCc1ccc2nccn2c1 [imidazo[1,2-a]pyridine-6-ylmethanol]	–	–	bound to multiple sites on the protein surface
